This passage reports IC50, AUC and half-life results from ChEMBL document CHEMBL1128424, “New orally active serine protease inhibitors” (J Med Chem, 1995).

The structures appear in SMILES notation.

For one data set, the target named is Chymotrypsinogen A (Bos taurus, UniProt P00766). The data set can be described thus: Concentration required to inhibit enzymatic cleavage of the chromogenic substrate (Suc-Ala-Ala-Pro-Phe-pNA) for chymotrypsin in vitro.
The target in the next data set is T1, Neutrophil elastase (Homo sapiens, UniProt P08246).
T1 sequence (P08246 whole entry): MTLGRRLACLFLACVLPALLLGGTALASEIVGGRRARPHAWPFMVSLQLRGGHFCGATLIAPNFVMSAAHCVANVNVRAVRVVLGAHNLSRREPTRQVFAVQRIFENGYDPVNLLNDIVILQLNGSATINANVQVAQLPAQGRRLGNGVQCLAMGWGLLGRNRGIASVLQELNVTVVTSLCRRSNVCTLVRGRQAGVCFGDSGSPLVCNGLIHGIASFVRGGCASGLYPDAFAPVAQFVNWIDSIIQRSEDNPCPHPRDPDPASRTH
Nature of the data set: Concentration required to inhibit enzymatic cleavage of the chromogenic substrate (MeO-Suc-Ala-Ala-Pro-Val-pNA) for sputum elastase in vitro.

For a further data set, the target named is Plasma kallikrein (Homo sapiens, UniProt P03952). Nature of the data set: Concentration required to inhibit enzymatic cleavage of the chromogenic substrate (H-D-Pro-Phe-Arg-pNA) for plasma kallikrein in vitro.
Plasma kallikrein, sequence (P03952 whole entry, looked up): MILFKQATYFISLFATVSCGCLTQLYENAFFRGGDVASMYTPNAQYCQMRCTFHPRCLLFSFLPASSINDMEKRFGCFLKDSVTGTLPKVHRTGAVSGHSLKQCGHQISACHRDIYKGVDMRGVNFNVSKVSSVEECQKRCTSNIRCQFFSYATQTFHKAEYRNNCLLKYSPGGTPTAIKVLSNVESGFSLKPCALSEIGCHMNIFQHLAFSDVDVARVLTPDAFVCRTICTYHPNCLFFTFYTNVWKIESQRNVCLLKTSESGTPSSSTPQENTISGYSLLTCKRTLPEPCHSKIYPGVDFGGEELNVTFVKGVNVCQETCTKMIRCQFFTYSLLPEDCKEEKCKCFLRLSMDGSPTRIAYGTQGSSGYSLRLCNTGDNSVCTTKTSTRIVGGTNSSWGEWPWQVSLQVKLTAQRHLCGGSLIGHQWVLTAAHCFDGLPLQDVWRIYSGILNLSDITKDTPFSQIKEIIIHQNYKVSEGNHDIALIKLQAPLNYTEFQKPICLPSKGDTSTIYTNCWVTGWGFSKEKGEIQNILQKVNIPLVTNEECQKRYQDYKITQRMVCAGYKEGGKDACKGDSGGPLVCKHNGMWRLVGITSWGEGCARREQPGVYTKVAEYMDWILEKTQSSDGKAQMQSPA
The next data set addresses Kallikrein-1 (Homo sapiens, UniProt P06870). Nature of the data set: Concentration required to inhibit enzymatic cleavage of the chromogenic substrate (H-D-Val-Leu-Arg-pNA) for pancreatic kallikrein in vitro.
Another data set concerns the target Plasminogen (Rattus norvegicus, UniProt Q01177). Nature of the data set: Concentration required to inhibit enzymatic cleavage of the chromogenic substrate (H-D-Val-Leu-Lys-pNA) for plasmin in vitro.
Data set [1] in a line: Concentration required to inhibit enzymatic cleavage of the chromogenic substrate (Suc-Ala-Ala-Ala-AMC) for pancreatic elastase in vitro. Also noted: species or system Homo sapiens.
Another data set addresses Prothrombin (Homo sapiens, UniProt P00734). Nature of the data set: Concentration required to inhibit enzymatic cleavage of the chromogenic substrate (H-D-Phe-Pip-Arg-pNA) thrombin in vitro.
The next data set has as its target Serine protease 1 (Homo sapiens, UniProt P07477). Nature of the data set: Concentration required to inhibit enzymatic cleavage of the chromogenic substrate (Boc-Phe-Ser-Arg-AMC) for trypsin in vitro.
A further data set deals with T2, Cathepsin G (Homo sapiens, UniProt P08311).
T2 sequence (P08311 whole entry): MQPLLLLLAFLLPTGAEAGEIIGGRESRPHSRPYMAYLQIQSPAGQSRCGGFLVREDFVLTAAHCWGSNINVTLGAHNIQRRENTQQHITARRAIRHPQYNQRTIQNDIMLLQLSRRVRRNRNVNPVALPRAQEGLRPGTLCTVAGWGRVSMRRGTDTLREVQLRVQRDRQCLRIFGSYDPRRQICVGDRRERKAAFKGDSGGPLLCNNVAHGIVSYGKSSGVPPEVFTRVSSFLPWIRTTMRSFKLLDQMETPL
The data set can be described thus: Concentration required to inhibit enzymatic cleavage of the chromogenic substrate (MeO-Suc-Ala-Ala-Pro-Met-pNA) for cathepsin G in vitro.

Data set [2] can be described thus: Area under the plasma concentration was determined in fasted Beagle dogs after peroral administration of 20 mg/kg. Also noted: dose 20 mg/kg, route oral. Format: ADME, organism-based, Canis lupus familiaris. The settings on record: dog, po. The method in brief: (§1)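 Fasted beagle dogs dosed orally; plasma (0.2 mL) deproteinized with acetonitrile containing 1% methanesulfonic acid at 5 °C, centrifuged 10 min at 3000 rpm at 5 °C, analyzed by HPLC with n-propyl or iso-amyl 4-hydroxybenzoate as internal standard.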

Data set [3] in a line: Half-life in rat plasma. Format: ADME, organism-based. The method in brief: (§2)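 Compound in MeOH (1 mg/mL stock) incubated with rat or dog plasma, liver homogenate or small intestine homogenate at 37 °C for 120 min; aliquots taken at regular intervals into acetonitrile with 1% methanesulfonic acid at 5 °C, centrifuged 10 000 rpm 1 min, analyzed by HPLC to give hydrolysis half-life (min) and products.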

Data set [4] is described as follows: Half-life in rat liver homogenate. Format: ADME, organism-based. In outline:
as §2

Data set [5] is described as follows: Half-life in dog liver homogenate. The format is ADME, organism-based, Canis lupus familiaris. The method in brief: as §2
Data set [6] in a line: Half-life in dog plasma. The format is ADME, organism-based, Canis lupus familiaris. In outline: as §2
Data set [7] is described as follows: Half-life in dog small intestine homogenate. Format: ADME, organism-based, Canis lupus familiaris. In outline:
as §2

A short description of data set [8]: Half-life in rat small intestine homogenate. Format: ADME, organism-based. The method in brief:
as §2

A short description of data set [9]: Area under the plasma concentration was determined in fasted Beagle dogs after peroral administration of 100 mg/kg. Also noted: dose 100 mg/kg, route oral. The settings on record: dog, po. Format: ADME, organism-based, Canis lupus familiaris. In outline: as §1

The IC50 is the concentration needed to halve the response being measured. As a reminder, the AUC is concentration integrated over time. By half-life is commonly meant the time needed for the level to fall by half in the phase considered. Read a high half-life as slow decline.

Kallikrein-1, sequence (P06870 whole entry): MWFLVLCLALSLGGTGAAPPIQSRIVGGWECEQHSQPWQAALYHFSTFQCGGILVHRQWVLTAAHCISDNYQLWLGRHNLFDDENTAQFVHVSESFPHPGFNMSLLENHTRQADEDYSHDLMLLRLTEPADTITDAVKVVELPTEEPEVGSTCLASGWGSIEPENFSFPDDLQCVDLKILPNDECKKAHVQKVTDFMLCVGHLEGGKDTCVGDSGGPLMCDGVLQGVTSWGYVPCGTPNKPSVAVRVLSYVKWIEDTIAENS
Serine protease 1, sequence (P07477 whole entry): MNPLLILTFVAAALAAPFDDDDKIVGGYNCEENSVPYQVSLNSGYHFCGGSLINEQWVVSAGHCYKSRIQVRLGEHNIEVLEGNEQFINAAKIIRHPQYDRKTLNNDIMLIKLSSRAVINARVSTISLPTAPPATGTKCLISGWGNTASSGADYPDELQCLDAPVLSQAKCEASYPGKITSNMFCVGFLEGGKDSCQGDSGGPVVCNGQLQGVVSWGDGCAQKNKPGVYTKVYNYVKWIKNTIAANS
Plasminogen, sequence (Q01177 97-581 limits assumed): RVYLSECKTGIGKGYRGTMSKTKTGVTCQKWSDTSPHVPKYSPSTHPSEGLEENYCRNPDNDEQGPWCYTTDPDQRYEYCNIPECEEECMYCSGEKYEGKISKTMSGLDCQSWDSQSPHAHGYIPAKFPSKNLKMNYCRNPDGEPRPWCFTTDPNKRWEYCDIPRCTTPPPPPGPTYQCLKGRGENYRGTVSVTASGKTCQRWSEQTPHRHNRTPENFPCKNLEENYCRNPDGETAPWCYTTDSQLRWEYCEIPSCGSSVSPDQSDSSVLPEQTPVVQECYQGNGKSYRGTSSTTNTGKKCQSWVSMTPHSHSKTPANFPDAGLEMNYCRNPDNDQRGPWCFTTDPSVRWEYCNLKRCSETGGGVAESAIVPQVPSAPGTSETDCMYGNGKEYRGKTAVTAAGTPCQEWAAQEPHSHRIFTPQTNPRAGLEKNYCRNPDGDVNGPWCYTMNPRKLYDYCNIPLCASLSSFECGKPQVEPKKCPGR
Plasminogen, sequence (Q01177 582-812 limits assumed): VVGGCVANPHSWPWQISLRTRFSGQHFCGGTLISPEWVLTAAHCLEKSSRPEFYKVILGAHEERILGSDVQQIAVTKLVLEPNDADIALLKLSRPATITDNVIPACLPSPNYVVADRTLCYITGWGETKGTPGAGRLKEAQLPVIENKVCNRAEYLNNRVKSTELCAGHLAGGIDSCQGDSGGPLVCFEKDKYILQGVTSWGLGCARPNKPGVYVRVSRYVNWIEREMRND

Consider `N=C(N)Nc1ccc(C(=O)Oc2ccc(CC(=O)O)cc2)cc1`, for which the IC50 against Chymotrypsinogen A was above 100 µM; at Neutrophil elastase, above 100 µM; on Plasma kallikrein it was 2.32 µM; on Kallikrein-1, above 100 µM; against Plasminogen, 12.5 µM; in [1] it was above 100 µM. For the same compound, the IC50 against Prothrombin was 108 µM; against Serine protease 1, 0.055 µM; against Cathepsin G it was above 100 µM.

Compound `CN(C)C(=O)COC(=O)Cc1ccc(OC(=O)c2ccc(NC(=N)N)cc2)cc1.CS(=O)(=O)O` [CAMOSTAT MESILATE] displayed an AUC in [2] of 1820 ng·h/mL. The IC50 was above 100 µM at Chymotrypsinogen A; above 100 µM on Neutrophil elastase; 1.48 µM on Plasma kallikrein; 34.1 µM at Kallikrein-1; 2.62 µM against Plasminogen; above 100 µM in data set [1]. Besides, the values for the IC50 at Serine protease 1 and against Cathepsin G were 0.0506 µM and above 100 µM, respectively.

In the case of `C=CCN(CC(=O)OCC)C(=O)/C(C)=C/c1ccc(C(=O)Oc2ccc(C(=N)N)cc2)cc1.CS(=O)(=O)O`, the half-life in [3] was below 1 min; in data set [4], below 1 min; in [5], below 1 min; in data set [6] it was 25 min; in data set [7] it was above 60 min; in [8], 11 min. The IC50 is above 100 µM at Chymotrypsinogen A; above 100 µM against Neutrophil elastase; 0.19 µM on Plasma kallikrein; 15.7 µM at Kallikrein-1; 0.873 µM against Plasminogen; above 100 µM in data set [1]. Also, the IC50 at Prothrombin is 3.66 µM; against Serine protease 1 it was 0.0112 µM; against Cathepsin G, above 100 µM.

`C=CCN(CC(=O)O)C(=O)/C(C)=C/c1ccc(C(=O)Oc2ccc(C(=N)N)cc2)cc1.CS(=O)(=O)O`: the AUC stood at 27000 ng·h/mL in [9] and 5230 ng·h/mL in data set [2]. The half-life in data set [3] was above 60 min; in data set [4], above 60 min; in data set [5], above 60 min; in data set [6], 15 min; in [7] it was above 60 min; in data set [8], above 60 min. The IC50 on Chymotrypsinogen A is above 100 µM; at Neutrophil elastase, above 100 µM; against Plasma kallikrein, 0.0965 µM; at Kallikrein-1, above 100 µM; against Plasminogen, 1.83 µM; in data set [1] it was above 100 µM. The IC50 at Prothrombin was 35 µM; against Serine protease 1, 0.00413 µM; against Cathepsin G, above 100 µM.
